From PubChem
ROMK mod: human ROMK K+ channel modulation, primary screen. B-score at 10 µM. Tet-inducible ROMK, thallium flux fluorescence; actives lie on both sides. P48048. 130,000 compounds, 2% hits. AID 1918;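 active = signal ratio slope over the read window, or its plate-corrected B-score, at least 3 SD from the plate mean, either direction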;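 note: B-score of the F/F0 ratio slope over 7 to 12 s after thallium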
m-calpain inh: calpain II (pig) inhibition; purified calpain II, fluorogenic peptide substrate, 30 min; inhibition, % at 16 µM; 220,000 compounds, 0.37% hits; AID 1236;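 active = inhibition above about 50%, limit read from the data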
PKD1 inh: inhibitors of human PKD1 kinase | PKD1 kinase fluorescence polarization assay | inhibition, % (no concentration beside the values) | 200,000 compounds, 0.056% hits | AID 797; in the data active = inhibition above about 50%
Target sequence (Q15139 whole entry, looked up): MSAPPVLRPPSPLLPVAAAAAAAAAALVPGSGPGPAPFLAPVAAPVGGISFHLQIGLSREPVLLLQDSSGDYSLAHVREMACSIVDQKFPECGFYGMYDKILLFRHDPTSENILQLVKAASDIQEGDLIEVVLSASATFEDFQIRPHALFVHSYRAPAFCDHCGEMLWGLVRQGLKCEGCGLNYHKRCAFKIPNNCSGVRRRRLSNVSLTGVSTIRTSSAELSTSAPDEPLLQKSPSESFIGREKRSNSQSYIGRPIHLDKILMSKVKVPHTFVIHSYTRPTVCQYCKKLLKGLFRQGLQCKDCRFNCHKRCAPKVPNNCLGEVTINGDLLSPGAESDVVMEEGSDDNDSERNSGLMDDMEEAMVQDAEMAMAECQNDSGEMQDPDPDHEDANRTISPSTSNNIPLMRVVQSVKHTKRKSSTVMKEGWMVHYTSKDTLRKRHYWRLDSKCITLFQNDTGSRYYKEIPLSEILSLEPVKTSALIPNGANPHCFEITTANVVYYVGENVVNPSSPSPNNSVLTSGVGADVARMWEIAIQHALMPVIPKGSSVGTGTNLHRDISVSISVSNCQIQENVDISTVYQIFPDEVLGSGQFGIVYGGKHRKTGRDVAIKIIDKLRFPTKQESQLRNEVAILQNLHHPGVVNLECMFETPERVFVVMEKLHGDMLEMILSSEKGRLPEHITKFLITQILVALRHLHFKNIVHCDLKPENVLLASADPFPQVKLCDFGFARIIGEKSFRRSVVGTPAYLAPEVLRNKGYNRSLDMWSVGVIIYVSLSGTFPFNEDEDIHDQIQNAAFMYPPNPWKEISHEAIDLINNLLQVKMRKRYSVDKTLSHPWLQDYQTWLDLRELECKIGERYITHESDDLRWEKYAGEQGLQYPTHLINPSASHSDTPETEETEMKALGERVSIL
Cl transport mod: modulates chloride dependent transport by human KCC2. Q9H2X9. KCC2 cells, thallium flux FluoZin-2 fluorescence. B-score of Tl+ flux slope (higher = more flux/activation; lower = inhibition) at 10 µM. 190,000 compounds, 2.2% hits;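 active = thallium flux slope and its plate-corrected score both differing from the plate sample mean at a set confidence after two filtering rounds, in either direction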;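 note: slope of fluorescence scaled to starting intensity during 10 to 20 s after thallium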
Mdm2 ligase inh: Mdm2 E3 ligase (human) inhibition; Q00987; cell-based MDM2 ubiquitination luciferase reporter, 2 h; 0 = plate control, 100 = twice control, blank-subtracted; signal enhancement, % at 5 µM; 210,000 compounds, 0.11% hits; AID 1230;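 active = signal enhancement of 30% or more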;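 note: luminescence tracks abundance of the self-degrading MDM2-luciferase fusion protein; higher signal means inhibition of MDM2 E3 ligase activity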
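Assay system: mammalian cells stably expressing self-ubiquitinating, self-degrading MDM2 E3–luciferase fusion. Quantity: 2000 cells in each well. Medium: DMEM culture medium. Compound dosing: single-point 5 µM. Timing: cell settling 4 h, compound treatment 2 h, both 37 °C. Technique: luciferase luminescence. Read-out basis: percent signal gain over controls, blank-subtracted. Benchmarks: plate controls and plate blanks.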
Arbovirus inh: arbovirus infection inhibition; inhibition, % at 10 µM; arbovirus infection cell-based antiviral screen; AID 1251; 200,000 compounds, 0.37% hits; in the data active = inhibition above about 30%
Each line names hits and unclear results; the compound was inactive in the other large screens. Rows were chosen to be rich in hits. Some 3.7% of all compounds tested hit in one or more screens of this group.

Clc1ccc2nc(C3CCN(Cc4ccccc4)CC3)[nH]c2c1	none (no result: ROMK mod)
COC(=O)Cc1c(O)ccn(CCc2ccccc2)c1=O	none
CCn1c2ccccc2c2cc(/C=N/n3cn[nH]c3=S)ccc21	Cl transport mod 22.5 (no result: ROMK mod)
Cc1nn(-c2cc(C(F)(F)F)ccc2Cl)c2nc(C(F)(F)F)[nH]c(=O)c12	Arbovirus inh 42
Cc1ccc(-c2nnc(CSc3nc(C(C)C)nc4sc(C)c(C)c34)o2)cc1	Cl transport mod 9.1
Cc1sc2ncnc(SCC(=O)NC(C)C(C)C)c2c1C (stereo unspecified)	none
COc1ccc(OC)c(-c2oc3ccccc3c(=O)c2O)c1	Cl transport mod 6.8 (no result: ROMK mod)
CC1=NN(C(N)=S)C(=O)C1N=Nc1ccc(C)cc1C (stereo unspecified)	Cl transport mod 20.8
O=C(N/C(=C\c1ccc(-c2ccccc2)o1)C(=O)N1CCOCC1)c1ccccc1	ROMK mod -3, Cl transport mod -7.3
CC/C(=N\NC(=S)Nc1ccc(OC)cc1)c1ccc(OC(F)F)cc1	Cl transport mod 8.7 (no result: ROMK mod)
CN=C1CC(SC)=C1c1ccc(C)cc1	ROMK mod -2.9
Cc1ccnc(NC(=S)NC(=O)c2cccs2)c1	Cl transport mod 25.9 (no result: Mdm2 ligase inh)
COC(=O)C1CCN(S(=O)(=O)Cc2ccccc2)CC1	none
CCOc1ccc(N(CC(=O)NCc2cccc(OC)c2)S(=O)(=O)c2c(C)noc2C)cc1	none (no result: ROMK mod)
Cc1csc(NC(=O)CSc2nnc(NC(=O)COc3ccc(Cl)cc3)s2)n1	none (no result: ROMK mod)
COc1ccc(NCc2nnc(SCC(=O)Nc3cc(C)cc(C)c3)o2)cc1	none (no result: ROMK mod)
O=C(Nc1ccc(Cl)c(Cl)c1)c1ccc(Cn2cc(Cl)cn2)cc1	m-calpain inh 53
CC1(C)C2CCC(C2)C1(C)NC(=O)CNCc1cccs1 (stereo unspecified)	Arbovirus inh 30
Cn1c(C(=O)N2CCN(c3ccccn3)CC2)cc2c(=O)n(C)c3ccccc3c21	none (no result: ROMK mod, m-calpain inh, PKD1 inh, Cl transport mod, Mdm2 ligase inh)
CCCCc1nn2c(N)c(/C=C3\C=Nc4ccccc43)c(=O)nc2s1	Arbovirus inh 33
Cc1n[nH]c(=S)n(/N=C/c2ccccn2)c1=O	none (no result: ROMK mod, Cl transport mod)
O=S(=O)(Nc1cccc(-c2nc3cccnc3s2)c1)c1ccc2c(c1)OCCO2	Arbovirus inh 31 (no result: ROMK mod)
N=C1/C(=C/c2cccs2)C(=O)N=C2SN=C(SCc3ccccc3)N12	Cl transport mod 32, Arbovirus inh 35 (no result: ROMK mod)
Cc1occc1C(=O)N1CCN(Cc2ccccc2)CC1	none
O=C(Nc1cccc(-c2nc3cccnc3s2)c1)C1c2ccccc2Oc2ccccc21	m-calpain inh 55 (no result: Mdm2 ligase inh)
Cc1ccc(C(=O)c2no[n+]([O-])c2C(=O)c2ccc(C)cc2)cc1	ROMK mod -5.1
CC1(C(=O)N2CC3(CC(c4cccc([N+](=O)[O-])c4)=NO3)C[C@H]2C(=O)NCC(N)=O)CC1 (stereo partly specified)	none
Cc1ccc(/C=N\NC(=O)c2cc([N+](=O)[O-])cc([N+](=O)[O-])c2)o1	Cl transport mod 4.7 (no result: ROMK mod)
CC1(CC(=O)N/N=C/c2cc3c(cc2Br)OCO3)OCCO1	none
COc1cc(OC)cc(-c2nnc(Nc3nc4c(F)cccc4s3)o2)c1	Cl transport mod 9.1
Cc1ccc(Cl)cc1N1CCN(C(=O)Cc2cn(C)c3ccccc23)CC1	m-calpain inh 55
Cc1ccccc1NC(=S)NC(=O)c1cc(-c2ccccc2)nc2ccccc12	Cl transport mod 14 (no result: ROMK mod)
Cc1ccc2nc(NC(=O)C3CCCN(S(=O)(=O)c4cnc[nH]4)C3)sc2c1 (stereo unspecified)	Arbovirus inh 58.8 (no result: ROMK mod)
CCOC(=O)Cn1nc(Cc2ccccc2)c2ccccc2c1=O	none (no result: ROMK mod)
CCSc1nc2c(sc3nc(C)cc(C)c32)c(=O)[nH]1	Arbovirus inh 36.6 (no result: ROMK mod, Cl transport mod)
CSC1=NSC2=NC(=O)/C(=C\c3cccs3)C(=N)N12	Arbovirus inh 41
CCOC(=O)C(NC(=O)c1ccc(Cl)cc1Cl)(Nc1ccc(C)cc1)C(F)(F)F (stereo unspecified)	none (no result: ROMK mod)
Cc1cccc(C(=O)NC(=S)N2CCc3ccccc3C2)c1	ROMK mod 9.1, Cl transport mod 125
Cc1cc(C)c(C(=O)N2CCCC(CNC(=O)C3(c4ccc(Cl)cc4)CC3)C2)c(=O)[nH]1 (stereo unspecified)	none
COc1cc(/C=N/NC(=O)C23CC4CC(CC(C4)C2)C3)cc(Br)c1O	none
Fc1ccccc1N1CCN(c2ncnc3[nH]ncc23)CC1	Arbovirus inh 43 (no result: ROMK mod)
S=C1NCN(C2CCCCC2)CN1CCc1ccccc1	none (no result: ROMK mod, PKD1 inh, Arbovirus inh)
CCOC(=O)c1ccc(CSc2nnc(-c3ccncc3)n2N)cc1	none (no result: ROMK mod)
COc1cccc(/C=N/n2c(-c3cccs3)n[nH]c2=S)c1	Cl transport mod 23.5 (no result: ROMK mod)
CCOC(=O)c1c(C)[nH]c(C(=O)COC(=O)c2ccc(O)cc2)c1C	none (no result: ROMK mod, PKD1 inh, Cl transport mod, Arbovirus inh)
Cn1c2c(c(=O)n(C)c1=O)C(NC(=O)C(C)(C)C)(C(F)(F)F)C(=O)N2 (stereo unspecified)	none (no result: Cl transport mod)
CC(O)c1nc2ccccc2n1CCOc1ccccc1 (stereo unspecified)	none
Cc1ccsc1/C=N/NC(=O)CC(=O)NCC(C)C	none
CSC(=S)N/N=C(\C)c1ccc(Br)cc1	ROMK mod 3.08, Cl transport mod 83.8
Cc1ccc(-c2nnc(SCC(=O)NNC(=O)COc3cccc4ccccc34)n2C)cc1	none (no result: ROMK mod)
Cc1ccc(C(=O)Oc2cccc(-n3cnnn3)c2)cc1	m-calpain inh 62.3
COc1ccc(NC(=O)COc2ccc(/C=N/n3c(C)nnc3C)cc2OC)cc1	none (no result: ROMK mod)
COC(=O)c1ccccc1NC(=S)NC(=O)c1ccc(C)cc1	Cl transport mod 11 (no result: ROMK mod)
Cc1ccc(-c2n[nH]c(=S)n2/N=C/c2ccc(C)s2)cc1	Cl transport mod 5.62 (no result: ROMK mod)
O=C(NCC1CCCN(Cc2cccc(OCCO)c2)C1)c1ccc(F)cc1 (stereo unspecified)	none (no result: Cl transport mod)
O=C(O)CSc1cc(C(=O)c2ccccc2O)cn2c(=O)c3c(-c4ccccc4)csc3nc12	Arbovirus inh 70
CCOC(=O)c1nn(-c2ccc(Cl)cc2)c2nc(Nc3ccccc3)cc(=O)n12	Arbovirus inh 42 (no result: Mdm2 ligase inh)
CC(=O)c1ccc(-c2ccc(C(=O)N3CCN(c4ccc(F)cc4)CC3)o2)cc1	m-calpain inh 68
COc1cccc(NC(=O)C(c2ccccc2)N2CCNC(=O)C2)c1 (stereo unspecified)	none
CC(C)c1nc(=S)c2ccccc2[nH]1	Cl transport mod 19 (no result: ROMK mod)
COc1ccc(C)cc1NC(=O)C(OC(=O)CNC(=O)c1cc(C)cc(C)c1)c1ccccc1 (stereo unspecified)	Mdm2 ligase inh 67 (no result: ROMK mod)
Fc1ccc(NC(=S)N2CCN(c3ncccn3)CC2)cc1	none
O=C(CC1CC2CCC1C2)OCC(=O)c1c[nH]c2ccccc12 (stereo unspecified)	m-calpain inh 79 (no result: ROMK mod)
O=C(c1ccc(CSc2nc3ccncc3[nH]2)cc1)N1CCN(c2cccc(Cl)c2)CC1	ROMK mod -3.5 (no result: Mdm2 ligase inh)
COc1cccc(CNC(=O)CNC(=S)N(Cc2ccccc2)Cc2ccccc2F)c1	m-calpain inh 54
Cc1[nH]c2ccccc2c1CN1CCC(CO)(Cc2ccccc2)CC1	none
Cc1cccc2c1nc(-c1ccccc1)n1nnnc21	Arbovirus inh 55 (no result: ROMK mod)
Cc1cccc2c1nc(-c1ccccc1)n1cnnc21	none (no result: ROMK mod)
CC(C)N1CCC(N2CCN(Cc3ccc(-c4ccccc4Cl)o3)CC2CCO)CC1 (stereo unspecified)	none (no result: ROMK mod)
O=C(NC(=S)Nc1ccc(Cl)cn1)c1cccs1	Cl transport mod 21.2 (no result: ROMK mod)
